Test results taken from ChEMBL document CHEMBL1129363, “(S)-13-[(dimethylamino)methyl]-10,11,14,15-tetrahydro-4,9:16, 21-dimetheno-1H, 13H-dibenzo[e,k]pyrrolo[3,4-h][1,4,13]oxadiazacyclohexadecene-1,3(2H)-d ione (LY333531) and related analogues: isozyme selective inhibitors of protein kinase C beta” (J Med Chem, 1996).

Molecular target: not listed separately
Test: Inhibition of purified mammalian brain calcium [Ca(2+)]/Calmodulin dependent kinase
Conditions: not given

Row | Compound | IC50
1 | NC[C@@H]1CCn2cc(c3ccccc32)C2=C(C(=O)NC2=O)c2cn(c3ccccc23)CCO1 | 2.7 µM
2 | O=C1NC(=O)C2=C1c1cn(c3ccccc13)CCO[C@H](CN1CCCC1)CCn1cc2c2ccccc21 | 5.3 µM
3 | CN(C)C[C@@H]1CCn2cc(c3ccccc32)C2=C(C(=O)NC2=O)c2cn(c3ccccc23)CCO1 [RUBOXISTAURIN] | 6.2 µM
4 | CN[C@@H]1C[C@H]2O[C@@](C)([C@@H]1OC)n1c3ccccc3c3c4c(c5c6ccccc6n2c5c31)C(=O)NC4 [STAUROSPORINE] | 0.004 µM

Molecular target: Protein kinase C eta type (Homo sapiens, UniProt P24723)
Test: Inhibition of Protein kinase C eta
Conditions: not given

Chain of Protein kinase C eta type (P24723 whole entry): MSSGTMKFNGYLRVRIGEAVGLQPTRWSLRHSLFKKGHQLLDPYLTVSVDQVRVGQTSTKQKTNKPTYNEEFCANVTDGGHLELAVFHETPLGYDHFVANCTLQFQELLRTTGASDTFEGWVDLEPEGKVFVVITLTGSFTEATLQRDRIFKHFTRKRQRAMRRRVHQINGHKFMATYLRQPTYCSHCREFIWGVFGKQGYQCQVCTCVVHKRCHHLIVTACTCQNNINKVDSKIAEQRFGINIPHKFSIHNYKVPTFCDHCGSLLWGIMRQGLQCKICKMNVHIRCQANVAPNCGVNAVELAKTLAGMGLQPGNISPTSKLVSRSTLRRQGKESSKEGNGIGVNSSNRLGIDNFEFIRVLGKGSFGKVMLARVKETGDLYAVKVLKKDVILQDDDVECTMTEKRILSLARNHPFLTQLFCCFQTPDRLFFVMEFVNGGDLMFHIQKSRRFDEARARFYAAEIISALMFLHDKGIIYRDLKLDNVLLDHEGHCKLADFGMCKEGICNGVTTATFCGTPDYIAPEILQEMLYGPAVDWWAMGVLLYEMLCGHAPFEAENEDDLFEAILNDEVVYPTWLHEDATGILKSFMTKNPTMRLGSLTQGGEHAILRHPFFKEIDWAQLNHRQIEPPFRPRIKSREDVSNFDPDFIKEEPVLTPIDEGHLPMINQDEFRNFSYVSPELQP

Row | Compound | IC50
5 | O=C1NC(=O)C2=C1c1cn(c3ccccc13)CCO[C@H](CO)CCn1cc2c2ccccc21 | 0.3 µM
6 | NC[C@@H]1CCn2cc(c3ccccc32)C2=C(C(=O)NC2=O)c2cn(c3ccccc23)CCO1 | 0.24 µM
7 | O=C1NC(=O)C2=C1c1cn(c3ccccc13)CCO[C@H](CN1CCCC1)CCn1cc2c2ccccc21 | 0.35 µM
8 | CN(C)C[C@@H]1CCn2cc(c3ccccc32)C2=C(C(=O)NC2=O)c2cn(c3ccccc23)CCO1 [RUBOXISTAURIN] | 0.052 µM

Molecular target: Protein kinase C (PKC)
Test: Inhibition of rat brain Protein kinase C
Conditions: not given
Summary of the method: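 Purified rat-brain PKC was used as enzyme. Values are averages of at least three independent determinations, each from an eight-point titration curve.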

Row | Compound | IC50
9 | CN(C)C[C@@H]1CCn2cc(c3ccccc32)C2=C(C(=O)NC2=O)c2cn(c3ccccc23)CCO1 [RUBOXISTAURIN] | 0.32 µM

Molecular target: Protein kinase C gamma type (Homo sapiens, UniProt P05129)
Test: Inhibition of Protein kinase C gamma
Conditions: not given

Row | Compound | IC50
10 | O=C1NC(=O)C2=C1c1cn(c3ccccc13)CCO[C@H](CO)CCn1cc2c2ccccc21 | 2 µM
11 | NC[C@@H]1CCn2cc(c3ccccc32)C2=C(C(=O)NC2=O)c2cn(c3ccccc23)CCO1 | 2.1 µM
12 | O=C1NC(=O)C2=C1c1cn(c3ccccc13)CCO[C@H](CN1CCCC1)CCn1cc2c2ccccc21 | 2.2 µM
13 | CN(C)C[C@@H]1CCn2cc(c3ccccc32)C2=C(C(=O)NC2=O)c2cn(c3ccccc23)CCO1 [RUBOXISTAURIN] | 0.3 µM

Tested on: not listed separately
Test: Concentration for 50% cell death determined by lysosomal staining in the neutral red viability assay
Conditions: read-out: Tox50
Summary of the method: (§1)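 Bovine retinal capillary endothelial cells, passages 3–10, were grown to confluence (10⁵ cells/well) in EGM with 10% FBS. Medium was switched to DME with 10% FBS 24 h before the assay. Compound in DMSO was added for 48 h at 37 °C. Viability was read by neutral red lysosomal staining, and the value is the concentration giving 50% cell death.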

Row | Compound | CC50
14 | CN(C)C[C@@H]1CCn2cc(c3ccccc32)C2=C(C(=O)NC2=O)c2cn(c3ccccc23)CCO1 [RUBOXISTAURIN] | > 20 µM

Tested on: not listed separately
Test: Inhibition of rat brain Casein kinase II
Conditions: not given

Row | Compound | IC50
15 | O=C1NC(=O)C2=C1c1cn(c3ccccc13)CCO[C@H](CO)CCn1cc2c2ccccc21 | > 100 µM
16 | NC[C@@H]1CCn2cc(c3ccccc32)C2=C(C(=O)NC2=O)c2cn(c3ccccc23)CCO1 | > 100 µM
17 | O=C1NC(=O)C2=C1c1cn(c3ccccc13)CCO[C@H](CN1CCCC1)CCn1cc2c2ccccc21 | > 100 µM
18 | CN(C)C[C@@H]1CCn2cc(c3ccccc32)C2=C(C(=O)NC2=O)c2cn(c3ccccc23)CCO1 [RUBOXISTAURIN] | > 100 µM

Molecular target: Proto-oncogene tyrosine-protein kinase Src (Homo sapiens, UniProt P12931)
Test: Inhibition of src kinase
Conditions: not given

Chain of Proto-oncogene tyrosine-protein kinase Src (P12931 2-536 limits assumed): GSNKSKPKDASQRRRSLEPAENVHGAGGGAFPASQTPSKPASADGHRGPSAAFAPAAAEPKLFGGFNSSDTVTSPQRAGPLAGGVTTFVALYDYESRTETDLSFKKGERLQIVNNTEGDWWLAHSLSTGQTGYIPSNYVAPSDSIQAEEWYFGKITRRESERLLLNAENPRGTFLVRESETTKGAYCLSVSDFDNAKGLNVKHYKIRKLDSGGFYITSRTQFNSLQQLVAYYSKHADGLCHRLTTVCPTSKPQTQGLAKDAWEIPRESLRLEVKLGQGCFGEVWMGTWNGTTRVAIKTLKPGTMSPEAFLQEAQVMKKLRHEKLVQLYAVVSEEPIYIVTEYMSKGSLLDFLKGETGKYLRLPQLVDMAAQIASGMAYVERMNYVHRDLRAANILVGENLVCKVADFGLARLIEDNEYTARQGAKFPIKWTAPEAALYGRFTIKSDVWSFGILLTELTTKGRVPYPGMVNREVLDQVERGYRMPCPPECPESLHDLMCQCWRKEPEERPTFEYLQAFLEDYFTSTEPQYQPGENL

Row | Compound | IC50
19 | O=C1NC(=O)C2=C1c1cn(c3ccccc13)CCO[C@H](CO)CCn1cc2c2ccccc21 | > 100 µM
20 | NC[C@@H]1CCn2cc(c3ccccc32)C2=C(C(=O)NC2=O)c2cn(c3ccccc23)CCO1 | 89 µM
21 | O=C1NC(=O)C2=C1c1cn(c3ccccc13)CCO[C@H](CN1CCCC1)CCn1cc2c2ccccc21 | 11 µM

Molecular target: Protein kinase C delta type (Homo sapiens, UniProt Q05655)
Test: Inhibition of Protein kinase C delta
Conditions: not given

Chain of Protein kinase C delta type (Q05655 whole entry): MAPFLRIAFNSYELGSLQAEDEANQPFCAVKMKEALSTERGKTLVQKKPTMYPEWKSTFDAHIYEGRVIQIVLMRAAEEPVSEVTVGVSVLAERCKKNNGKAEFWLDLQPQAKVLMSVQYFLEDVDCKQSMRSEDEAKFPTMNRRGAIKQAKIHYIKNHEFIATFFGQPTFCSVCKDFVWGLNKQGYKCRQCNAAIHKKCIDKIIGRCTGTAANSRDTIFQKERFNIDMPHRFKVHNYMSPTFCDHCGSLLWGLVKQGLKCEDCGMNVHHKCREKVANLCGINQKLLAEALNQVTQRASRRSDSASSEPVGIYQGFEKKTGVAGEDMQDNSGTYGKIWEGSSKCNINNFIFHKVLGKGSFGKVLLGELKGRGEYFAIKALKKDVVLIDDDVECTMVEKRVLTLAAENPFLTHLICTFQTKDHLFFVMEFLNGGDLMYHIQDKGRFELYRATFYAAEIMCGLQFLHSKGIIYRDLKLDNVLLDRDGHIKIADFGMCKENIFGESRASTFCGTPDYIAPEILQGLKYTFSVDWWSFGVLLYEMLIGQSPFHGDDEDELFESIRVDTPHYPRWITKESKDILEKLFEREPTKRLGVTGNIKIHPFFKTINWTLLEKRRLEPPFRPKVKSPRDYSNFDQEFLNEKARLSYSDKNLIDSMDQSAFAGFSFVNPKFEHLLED

Row | Compound | IC50
22 | NC[C@@H]1CCn2cc(c3ccccc32)C2=C(C(=O)NC2=O)c2cn(c3ccccc23)CCO1 | 2.6 µM
23 | O=C1NC(=O)C2=C1c1cn(c3ccccc13)CCO[C@H](CN1CCCC1)CCn1cc2c2ccccc21 | 3.3 µM

Tested on: not listed separately
Test: Concentration for 50% cell death determined by lysosomal staining in the neutral red viability assay.
Conditions: read-out: Tox50
Summary of the method: as §1

Row | Compound | CC50
24 | NC[C@@H]1CCn2cc(c3ccccc32)C2=C(C(=O)NC2=O)c2cn(c3ccccc23)CCO1 | > 20 µM
25 | O=C1NC(=O)C2=C1c1cn(c3ccccc13)CCO[C@H](CN1CCCC1)CCn1cc2c2ccccc21 | > 10 µM
26 | CN[C@@H]1C[C@H]2O[C@@](C)([C@@H]1OC)n1c3ccccc3c3c4c(c5c6ccccc6n2c5c31)C(=O)NC4 [STAUROSPORINE] | < 0.02 µM

Tested on: not listed separately
Test: Effective concentration for 50% inhibition of endothelial cell based plasminogen activity relative to control by beta-PDBu stimulation
Type: functional
Conditions: not given
Summary of the method: (§2)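 Bovine retinal capillary endothelial cells (passages 3–10), grown to confluence (10⁵ cells/well) in EGM with 10% FBS, switched to DME/10% FBS 24 h before assay; treated with 4β-PDBu plus compound in DMSO, 37 °C, 48 h. Lysate (25 mM NH₄OH, 0.5% Triton X-100) incubated with plasminogen and 1 mM chromogenic substrate, 25 °C 45 min, A410 against urokinase/tPA standard curve.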

Row | Compound | EC50
27 | O=C1NC(=O)C2=C1c1cn(c3ccccc13)CCO[C@H](CO)CCn1cc2c2ccccc21 | 3 µM

Tested on: not listed separately
Test: Effective concentration for 50% inhibition of endothelial cell- based plasminogen activator activity relative to control by beta-PDBu stimulation
Type: functional
Conditions: not given
Summary of the method: as §2

Row | Compound | EC50
28 | NC[C@@H]1CCn2cc(c3ccccc32)C2=C(C(=O)NC2=O)c2cn(c3ccccc23)CCO1 | 7.5 µM
29 | O=C1NC(=O)C2=C1c1cn(c3ccccc13)CCO[C@H](CN1CCCC1)CCn1cc2c2ccccc21 | 0.55 µM

Molecular target: not listed separately
Test: Inhibition of Bovine heart cAMP-dependent protein kinase
Set-up: species or system Bos taurus
Conditions: not given
Summary of the method: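 Bovine heart cAMP-dependent kinase catalytic subunit with 200 µg/mL histone type HL substrate in 20 mM HEPES pH 7.5, 10 mM MgCl₂, 30 µM [γ-³²P]ATP; inhibitor in DMSO; 30 °C, 10 min; TCA-stopped, precipitate filtered and scintillation-counted. Average of at least three independent determinations from eight-point titration curves.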

Row | Compound | IC50
30 | O=C1NC(=O)C2=C1c1cn(c3ccccc13)CCO[C@H](CO)CCn1cc2c2ccccc21 | > 100 µM
31 | NC[C@@H]1CCn2cc(c3ccccc32)C2=C(C(=O)NC2=O)c2cn(c3ccccc23)CCO1 | 83 µM
32 | O=C1NC(=O)C2=C1c1cn(c3ccccc13)CCO[C@H](CN1CCCC1)CCn1cc2c2ccccc21 | > 100 µM
33 | CN(C)C[C@@H]1CCn2cc(c3ccccc32)C2=C(C(=O)NC2=O)c2cn(c3ccccc23)CCO1 [RUBOXISTAURIN] | > 100 µM

Molecular target: T1, Protein kinase C zeta type (Homo sapiens, UniProt Q05513)
T1 sequence (Q05513 whole entry): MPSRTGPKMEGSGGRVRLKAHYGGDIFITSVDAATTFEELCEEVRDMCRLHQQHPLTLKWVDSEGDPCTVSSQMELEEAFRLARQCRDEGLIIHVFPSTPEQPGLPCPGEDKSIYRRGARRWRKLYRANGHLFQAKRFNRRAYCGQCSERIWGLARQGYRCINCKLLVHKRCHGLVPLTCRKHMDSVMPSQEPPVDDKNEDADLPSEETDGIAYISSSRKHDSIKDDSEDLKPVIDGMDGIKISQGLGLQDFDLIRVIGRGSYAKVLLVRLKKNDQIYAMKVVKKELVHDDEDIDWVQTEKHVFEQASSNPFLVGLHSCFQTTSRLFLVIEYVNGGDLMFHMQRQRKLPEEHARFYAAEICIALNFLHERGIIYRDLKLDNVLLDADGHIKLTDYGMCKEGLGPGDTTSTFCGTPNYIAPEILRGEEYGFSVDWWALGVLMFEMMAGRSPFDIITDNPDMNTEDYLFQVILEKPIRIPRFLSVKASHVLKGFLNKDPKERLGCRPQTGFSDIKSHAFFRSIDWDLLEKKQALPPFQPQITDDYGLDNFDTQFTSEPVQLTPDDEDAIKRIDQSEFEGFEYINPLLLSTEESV
Test: Inhibition of Protein kinase C zeta
Conditions: not given

Row | Compound | IC50
34 | O=C1NC(=O)C2=C1c1cn(c3ccccc13)CCO[C@H](CO)CCn1cc2c2ccccc21 | 8.7 µM

Molecular target: T2, Protein kinase C epsilon type (Homo sapiens, UniProt Q02156)
T2 sequence (Q02156 whole entry): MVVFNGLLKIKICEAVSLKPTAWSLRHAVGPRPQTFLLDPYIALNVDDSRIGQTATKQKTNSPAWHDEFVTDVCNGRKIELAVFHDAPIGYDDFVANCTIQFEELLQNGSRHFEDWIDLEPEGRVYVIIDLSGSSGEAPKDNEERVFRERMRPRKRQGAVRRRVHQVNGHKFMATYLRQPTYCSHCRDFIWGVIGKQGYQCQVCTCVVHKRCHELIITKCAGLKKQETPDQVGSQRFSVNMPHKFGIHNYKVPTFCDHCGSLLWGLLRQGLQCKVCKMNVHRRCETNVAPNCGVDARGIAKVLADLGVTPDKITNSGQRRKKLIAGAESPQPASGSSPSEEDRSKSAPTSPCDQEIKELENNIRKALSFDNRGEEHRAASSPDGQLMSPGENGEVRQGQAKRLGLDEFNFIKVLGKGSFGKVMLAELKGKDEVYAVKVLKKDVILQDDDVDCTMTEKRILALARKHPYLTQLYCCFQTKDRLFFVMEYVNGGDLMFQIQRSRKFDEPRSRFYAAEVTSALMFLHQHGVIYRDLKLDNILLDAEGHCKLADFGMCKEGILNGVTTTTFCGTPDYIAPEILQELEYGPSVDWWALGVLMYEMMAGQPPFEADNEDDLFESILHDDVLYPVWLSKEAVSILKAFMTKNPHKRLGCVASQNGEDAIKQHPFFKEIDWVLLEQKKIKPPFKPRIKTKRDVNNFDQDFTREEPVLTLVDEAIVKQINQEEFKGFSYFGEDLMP
Test: Inhibition of Protein kinase C epsilon
Conditions: not given

Row | Compound | IC50
35 | O=C1NC(=O)C2=C1c1cn(c3ccccc13)CCO[C@H](CO)CCn1cc2c2ccccc21 | 79 µM
36 | NC[C@@H]1CCn2cc(c3ccccc32)C2=C(C(=O)NC2=O)c2cn(c3ccccc23)CCO1 | > 5 µM
37 | O=C1NC(=O)C2=C1c1cn(c3ccccc13)CCO[C@H](CN1CCCC1)CCn1cc2c2ccccc21 | 3.8 µM

Molecular target: Protein kinase C alpha type (Homo sapiens, UniProt P17252)
Test: Inhibition of Protein kinase C alpha
Conditions: not given

Row | Compound | IC50
38 | NC[C@@H]1CCn2cc(c3ccccc32)C2=C(C(=O)NC2=O)c2cn(c3ccccc23)CCO1 | 1.1 µM
39 | O=C1NC(=O)C2=C1c1cn(c3ccccc13)CCO[C@H](CN1CCCC1)CCn1cc2c2ccccc21 | 3.5 µM

Tested on: not listed separately
Test: Effective dose against plasminogen activator activity stimulated by phorbol ester in endothelial cells
Type: functional
Conditions: Endothelial cell; read-out: ED50 (the source's name)

Row | Compound | EC50
40 | O=C1NC(=O)C2=C1c1cn(c3ccccc13)CCO[C@H](CO)CCn1cc2c2ccccc21 | 3 µM
41 | NC[C@@H]1CCn2cc(c3ccccc32)C2=C(C(=O)NC2=O)c2cn(c3ccccc23)CCO1 | 7.5 µM
42 | O=C1NC(=O)C2=C1c1cn(c3ccccc13)CCO[C@H](CN1CCCC1)CCn1cc2c2ccccc21 | 0.55 µM
43 | CN(C)C[C@@H]1CCn2cc(c3ccccc32)C2=C(C(=O)NC2=O)c2cn(c3ccccc23)CCO1 [RUBOXISTAURIN] | 0.21 µM
